{"source": "paper PMC11752056", "about": "(Chemical Science, 2025)", "molecules": {"B1": {"name": "14-3-3σ (natural protein)", "chain": "MERASLIQKAKLAEQAERYEDMAAFMKGAVEKGEELSCEERNLLSVAYKNVVGGQRAAWRVLSSIEQKSNEEGSEEKGPEVREYREKVETELQGVCDTVLGLLDSHLIKEAGDAESRVFYLKMKGDYYRYLAEVATGDDKKRIIDSARSAYQEAMDISKKEMPPTNPIRLGLALNFSVFHYEIANSPEEAISLAKTTFDEAMADLHTLSEDSYKDSTLIMQLLRDNLTLWT"}}, "key": {"14-3-3σ": {"biological_target": "T1, 14-3-3σ (Homo sapiens, UniProt P31947)", "T1 sequence (P31947 1-231 limits assumed)": "B1 chain", "test": "Intact MS conjugation of compound to 14-3-3σ", "format": "biochemical", "settings": "14-3-3σ : cyclohexenone : NEM 1:10:10, overnight, 10 °C, BTP buffer pH 7", "in_short": "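Recombinant full-length 14-3-3σ (8 μM) was incubated overnight with 10 eq. (80 μM) of compound, with or without peptide, in 20 mM BTP buffer at pH 7 and 10 °C. Protein species (unmodified, conjugated, crosslinked) were read from deconvoluted intact mass spectra and expressed as percentage conjugation or crosslinking.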"}, "[1]": {"settings": "L-cysteine–maleimide conjugation; cited from earlier work"}, "[2]": {"biological_target": "the peptide panel (mutated B-Raf peptides: +5 mutants and histidine scan)", "test": "fluorescence polarisation"}}}
{"molecule": "CCN1C(=O)C=CC1=O", "note": "[NEM, N-ethylmaleimide]", "values": [{"measurement": "conjugate formed on co-incubation of cyclohexenone and NEM", "setting": "14-3-3σ", "result": "exclusively the 14-3-3σ–NEM conjugate"}]}
{"molecule": "O=C1C=CC(=O)N1", "note": "[maleimide]", "values": [{"measurement": "reaction rate (k2)", "setting": "[1]", "result": "17.6 ± 0.9 × 10^3 M^−1 s^−1"}]}
{"molecule": "B1", "values": [{"measurement": "Kd", "setting": "[2]", "result": "1.8 to 135", "unit": "µM"}]}
